How the values were obtained:
[1] = Selectivity index, ratio of CC50 for human TZM-bl cells to EC50 for CCR5 tropic HIV1 BaL infected in human TZM-bl cells; assay type: toxicity, cell-based; details: read-out: Ratio CC50/EC50
[2] = Cytotoxicity against human HepG2.2.15 cells assessed as cell viability by tetrazolium dye uptake assay; assay type: cell-based, HepG2 2.2.15
Method in brief: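 HepG2.2.15 cells (two integrated copies of HBV ayw1 genome) were seeded at 1.5 × 10^4 cells/well in DMEM with 2% FBS, 380 μg/mL G418, glutamine, antibiotics and nonessential amino acids. After 16−24 h, medium with various compound concentrations was added in triplicate and renewed on day 3. After 6 days of treatment, viability was read by MTS uptake and CC50 was calculated.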

[3] = Cytotoxicity against human TZM-bl cells assessed as cell viability by tetrazolium dye assay; assay type: cell-based
Human alphaherpesvirus 3 [4] = test: Antiviral activity against thymidine kinase expressing Varicella-Zoster virus Oka strain assessed as inhibition of plaque formation; assay type: functional; details: Human alphaherpesvirus 3, strain Oka vaccine
Method in brief: (§1)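 HEL fibroblast monolayers inoculated with 100 CCID50 HCMV (AD-169, Davis) or 20 PFU VZV (TK+ Oka, TK− 07-1). Adsorbed 1–2 h, inoculum removed, then incubated with compound dilutions. HCMV cytopathicity or VZV plaques scored once untreated infected controls reached completion. EC50 is 50% reduction. SI is CC50/EC50, and the potency ratio is the ratio of EC50s.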

[5] = Cytotoxic activity against HEL cells assessed as alteration of cell morphology after 3 days by microscopic method; assay type: cell-based; details: human
Method in brief: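 HEL cells with compound; MCC is the lowest concentration giving microscopically detectable alteration of cell morphology.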

Human alphaherpesvirus 3 [6] = test: Antiviral activity against thymidine kinase deficient Varicella-Zoster virus 07-1 infected in HEL cells assessed as inhibition of plaque formation; assay type: functional, cell-based; details: Human alphaherpesvirus 3, 07-1, HEL; method in brief: as §1
Human betaherpesvirus 5 [7] = test: Antiviral activity against HCMV Davis strain infected in HEL cells assessed as inhibition of virus-induced cytopathic effect; assay type: functional, cell-based; details: Human betaherpesvirus 5, Davis; method in brief: as §1
Hepatitis B virus = test: Antiviral activity against HBV ayw1 infected in human HepG2(2.2.15) cells assessed as reduction in viral replication by measuring extracellular viral DNA copy number after 6 days by real-time qPCR method; assay type: functional, cell-based; details: ayw1, HepG2 2.2.15, 144 h
Method in brief: (§2)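 HepG2.2.15 cells (two copies of HBV ayw1 genome), 1.5 × 10^4/well in DMEM with 2% FBS and 380 μg/mL G418. After 16–24 h, compound added in triplicate, medium with compound renewed at day 3. Supernatant collected at day 6, Pronase-treated, and extracellular HBV DNA measured by TaqMan qPCR (precore/core) against an HBV DNA standard curve. EC50/EC90 derived; CC50 by MTS uptake.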

Human betaherpesvirus 5 [8] = test: Antiviral activity against Human cytomegalovirus AD169 infected in HEL cells assessed as inhibition of virus-induced cytopathic effect; assay type: functional, cell-based; details: Human betaherpesvirus 5, AD169, HEL; method in brief: as §1
[9] = system: Human immunodeficiency virus 1; test: Antiviral activity against CCR5 tropic HIV1 BaL infected in human TZM-bl cells assessed as inhibition of virus-induced cytopathic effect preincubated with cells for 30 mins followed by viral infection measured after 48 hrs in presence of p-24 HIV-1 Ag by luciferase reporter gene assay; assay type: functional, cell-based; details: Human immunodeficiency virus 1, BaL
Method in brief: (§3)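 TZM-bl cells, 1 × 10^4 per well in DMEM with 10% FBS and 10 mM […], incubated 30 min at 37 °C with compound. Then HIV-1 NL4.3 (X4) or BaL (R5) added at 100 pg p24 Ag per well. After 48 h, cells lysed with luciferase substrate. Tat-induced luminescence read after 10 min dark incubation as a measure of replication.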

[10] = Selectivity index, ratio of CC50 for human TZM-bl cells to EC50 for CXCR4-tropic HIV-1 NL4-3 infected in human TZM-bl cells; assay type: toxicity, cell-based; details: read-out: Ratio CC50/EC50
[11] = Selectivity index, ratio of CC50 for HepG2.2.15 cells to EC50 for HBV ayw1 infected in human HepG2(2.2.15) cells assessed as reduction in viral replication by measuring extracellular viral DNA copy; method in brief: as §2
[12] = system: Human immunodeficiency virus 1; test: Antiviral activity against CXCR4-tropic HIV-1 NL4-3 infected in human TZM-bl cells assessed as inhibition of virus-induced cytopathic effect preincubated with cells for 30 mins followed by viral infection measured after 48 hrs in presence of p-24 HIV-1 Ag by luciferase reporter gene assay; assay type: functional, cell-based; details: Human immunodeficiency virus 1, NL4-3, TZM-bl; method in brief: as §3
[13] = Selectivity index, ratio of CC50 for human PHA-stimulated PBMC to IC50 for CXCR4-tropic HIV-1 NL4-3 infected in human PHA-stimulated PBMC
[14] = system: Human immunodeficiency virus 1; test: (§4) Antiviral activity against CCR5 tropic HIV1 BaL infected in human PHA-stimulated PBMC assessed as inhibition of viral replication by measuring reduction in p24 antigen production preincubated with cells for 30 mins followed by viral infection measured on day 10 post infection in presence of IL-2 by ELISA; assay type: functional; details: Human immunodeficiency virus 1, BaL
Method in brief: (§5)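 PBMCs stimulated with 2 μg/mL PHA for 3 days at 37 °C, then 5 × 10^5 cells/ml preincubated 30 min at 37 °C with serial compound dilutions plus 2 ng/mL IL-2. Infected with 1500 pg/well HIV-1 BaL or 500 pg/well other isolates. IL-2 re-added on days 3 and 6. Supernatant p24 Ag measured by ELISA at day 10. EC50 is 50% inhibition of replication.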

[15] = Cytotoxicity against human PHA-stimulated PBMC assessed as cell viability by tetrazolium dye assay; assay type: cell-based
[16] = Selectivity index, ratio of CC50 for human PHA-stimulated PBMCs to IC50 for CCR5 tropic HIV1 BaL infected in human PHA-stimulated PBMC
[17] = Cytotoxic activity against HEL cells assessed as reduction in cell proliferation after 3 days by coulter counting method; assay type: cell-based; details: human
Method in brief: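 HEL cells seeded at 5 × 10^3/well, grown 24 h, then given compound for 3 days at 37 °C. Cell number counted by Coulter counter. CC50 is 50% reduction of proliferation relative to untreated controls, read from graphic plots.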

[18] = system: Human immunodeficiency virus 1; test: as §4, with “CXCR4-tropic HIV-1 NL4-3” for “CCR5 tropic HIV1 BaL”; assay type: functional; details: Human immunodeficiency virus 1, NL4-3; method in brief: as §5

SMILES	selectivity ratio [1]	CC50 [2] [µM]	CC50 [3] [µM]	EC50 (Human alphaherpesvirus 3 [4]) [µM]	MCC at 72 h [5] [µM]	EC50 (Human alphaherpesvirus 3 [6]) [µM]	EC50 (Human betaherpesvirus 5 [7]) [µM]	EC50 (Hepatitis B virus) [µM]	EC90 (Hepatitis B virus) [µM]	EC50 (Human betaherpesvirus 5 [8]) [µM]	EC50 [9] [µM]	selectivity ratio [10]	Ratio CC50/EC50 [11]	EC50 [12] [µM]	Ratio CC50/IC50 [13]	IC50 [14] [µM]	CC50 [15] [µM]	Ratio CC50/IC50 [16]	CC50 at 72 h [17] [µM]	IC50 [18] [µM]
Cc1cn(C[C@@H](CF)OCP(=O)(O)O)c(=O)[nH]c1=O	1	> 100	> 100	> 338	> 338	338	> 338	> 100	> 100	> 338	> 100	> 2	1	56.8	–	–	–	–	–	–
Cc1cn(C[C@H](CF)OCP(=O)(O)O)c(=O)[nH]c1=O	1	> 100	> 100	> 338	> 338	> 338	> 338	> 100	> 100	> 338	> 100	> 2	1	54.8	–	–	–	–	–	–
Nc1nc(O)c2ncn(C[C@@H](CF)OCP(=O)(O)O)c2n1	> 26	> 100	> 100	15.5	> 311	12.5	57	0.59	42.7	127	3.79	> 21	>169	4.81	130	1.14	36.4	32	65.4	0.28
Nc1ccn(C[C@H](CF)OCP(=O)(O)O)c(=O)n1	1	> 100	> 100	> 356	> 356	> 356	> 356	> 100	> 100	> 356	> 100	> 2	1	54.1	–	–	–	–	–	–
CCCCCOC(=O)C[C@H](NP(=O)(CO[C@@H](CF)Cn1cnc2c(N)ncnc21)Oc1ccccc1)C(=O)OCCCCC (stereo partly drawn)	342	33	37.6	3.81	157	8.24	> 31.4	1.06	16.9	> 31.4	0.11	269	31	0.14	>1388	0.33	36.1	109	7.47	0.026
CCCCCOC(=O)C[C@H](NP(=O)(CO[C@H](CF)Cn1ccc(N)nc1=O)Oc1ccccc1)C(=O)OCCCCC (stereo partly drawn)	< 1	46.3	69	3.15	163	1.32	2.02	41.9	> 100	0.76	> 69	< 1	1	> 69	–	–	–	–	74.7	–
CCCCCOC(=O)C[C@H](NP(=O)(CO[C@@H](CF)Cn1ccc(N)nc1=O)Oc1ccccc1)C(=O)OCCCCC (stereo partly drawn)	< 1	33.5	54.2	> 32.6	32.6	> 32.6	> 32.6	28	91.5	> 32.6	> 54.2	< 1	1	> 54.2	–	–	–	–	–	–
Nc1ccn(C[C@@H](CF)OCP(=O)(O)O)c(=O)n1	> 1	> 100	> 100	71.1	> 356	71.1	27.1	> 100	> 100	143	68.5	> 2	1	41.9	–	–	–	–	> 356	–
CCCCCOC(=O)C[C@H](NP(=O)(CO[C@@H](CF)Cn1cc(C)c(=O)[nH]c1=O)Oc1ccccc1)C(=O)OCCCCC (stereo partly drawn)	1	34.2	> 100	31.9	31.9	12.7	> 31.9	47	> 100	> 31.9	> 100	1	<1	> 100	–	–	–	–	–	–
Nc1ncnc2c1ncn2C[C@H](CF)OCP(=O)(O)O	> 3	> 100	> 100	172	> 328	> 328	> 328	11.2	> 100	> 328	30.7	> 3	>9	29.2	23	11.9	93.9	8	–	4.04
Nc1nc(O)c2ncn(C[C@H](CF)OCP(=O)(O)O)c2n1	> 15	> 100	> 100	62.3	> 311	62.3	62.3	0.49	82.5	139	6.65	> 22	>204	4.57	66	6.41	93.1	14.5	–	1.42
Nc1nc2c(ncn2COCCO)c(=O)[nH]1 [ACYCLOVIR]	–	–	–	3.02	> 444	20.7	–	–	–	–	–	–	–	–	–	–	–	–	> 444	–
O=c1[nH]c(=O)n([C@H]2C[C@H](O)[C@@H](CO)O2)cc1/C=C/Br [BRIVUDINE]	–	–	–	0.055	> 300	5.21	–	–	–	–	–	–	–	–	–	–	–	–	> 300	–
Nc1ccn(C[C@@H](CO)OCP(=O)(O)O)c(=O)n1 [CIDOFOVIR]	–	–	–	–	> 358	–	3.74	–	–	2.49	–	–	–	–	–	–	–	–	> 358	–
Nc1nc2c(ncn2COC(CO)CO)c(=O)[nH]1 [GANCICLOVIR]	–	–	–	–	> 391	–	16.5	–	–	–	–	–	–	–	–	–	–	–	> 391	–
CC(C)OC(=O)[C@H](C)N[P@](=O)(CO[C@H](C)Cn1cnc2c(N)ncnc21)Oc1ccccc1 [TENOFOVIR ALAFENAMIDE]	–	–	–	–	–	–	–	–	–	–	–	–	–	–	1320	0.01	1.32	132	–	0.001

Source: ChEMBL document CHEMBL4038313, “Expanding the Antiviral Spectrum of 3-Fluoro-2-(phosphonomethoxy)propyl Acyclic Nucleoside Phosphonates: Diamyl Aspartate Amidate Prodrugs” (J Med Chem, 2017)
